Measured values reported in ChEMBL document CHEMBL4513216, “Probing the Open Global Health Chemical Diversity Library for Multistage-Active Starting Points for Next-Generation Antimalarials” (ACS Infect Dis, 2020).

Assay: Toxicity liver stage against HepG2, at 10uM
Assay type: cell-based
Set-up: test concentration 10 uM, cell line HepG2-A16-CD81EGFP
Details: human, HepG2-A16-CD81EGFP cells; read-out: INHIBITION
Outline: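 Uninfected HepG2-A16-CD81EGFP cells, 3 × 10^3 per well, 1536-well, plated on prespotted compound at 10 μM final, parasite-free screening media added to match infected plates; puromycin 10 μM positive, DMSO 0.5% negative; run in parallel with 48 h PbLuc assay at 37 °C, 5% CO2; viability by CellTiter-Glo luminescence, normalized to controls.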

| SMILES | cytotoxicity at 10 µM [%] |
| --- | --- |
| COc1ccc(Cl)cc1NCC(=O)NCCNc1cnccn1 | -11.4 |
| NC(=O)CN1C(=O)CO[C@H]2CN(Cc3ccc(F)c(F)c3)C[C@H]21 | 2.44 |
| CC(C)NC(=O)NC[C@H]1OC[C@@H](NCc2ccccc2O)[C@@H]1O | -1.69 |
| COc1ccccc1CN1CC(OC)CN(C(=O)CC(C)C)CC1=O (stereo not given) | -3.3 |
| COc1cccc(OC)c1C(=O)N1CC(=O)N(C2CCC2)CC(O)C1 (stereo not given) | -5.59 |
| COc1cc2nc(C)n(CC(=O)NCCO)c(=O)c2cc1OC | -8.12 |
| Cc1cc(O)cc(=O)n1CCCC(=O)Nc1n[nH]c2cccc(F)c12 | -8.85 |
| CN(C)S(=O)(=O)NCc1nn(CCN2CCCC2)c(=O)c2ccccc12 | -6.88 |
| Cc1nnn2c1COCC(CNC(=O)c1cnoc1C)C2 (stereo not given) | -2.69 |
| Cc1cccc(CN2C[C@@H]3CN(C(=O)c4ccnnc4)C[C@@H]3C2=O)c1 | -6.89 |
| CC(C)c1cc2c(O)nc(CSCC(=O)NCc3ccncc3)nc2s1 | -6.18 |
| CN(C)CCCNC(=O)c1cc(Cl)ccc1Cl | -6.56 |
| CC(CO)NC(=O)c1ccc2[nH]/c(=N\S(C)(=O)=O)sc2c1 (stereo not given) | -3.24 |
| CCOC(=O)N1CCN(C(=O)c2snnc2-c2ccc(OC)cc2)CC1 | 3.56 |
| CC(=O)c1c(C)nn(S(=O)(=O)c2ccc(C)c(C)c2)c1C | -8.46 |
| CCOCCCNC(=O)C(C)n1cc(Br)cn1 (stereo not given) | -4.24 |
| CCCc1noc(C2CCN(S(=O)(=O)c3cccs3)CC2)n1 | 1.5 |
| CCn1nccc1CNC(=O)C(C)n1cc2c(n1)c(C)nn2C (stereo not given) | 5.32 |
| O=C(N1CCOCC1)N1CCCC(c2ncncc2-c2ccncc2)C1 (stereo not given) | -25.9 |
| Cc1ccc(S(=O)(=O)N2C[C@H]3C[C@H](NC(=O)c4cc(C)no4)[C@H]3C2)cc1 | -11.2 |
| Cc1ccc2c(c1)C(=O)NCC1(CCN(C(=O)c3cc(C)no3)CC1)O2 | -20.8 |
| CSCC[C@H]1CN2CCC[C@H]2CN1Cc1cn(C)nc1C | -9.85 |
| O=C(c1cncnc1)N1C[C@@H]2CC[C@H](Oc3cccc(F)c3)[C@@H]2C1 | -17.1 |
| O=C(C1CC1)N1CCC(c2nc(O)c3c(n2)CN(C2CCCC2)CC3)C1 (stereo not given) | -24.1 |
| Cc1cnn(CCNCc2nccn2CC(F)(F)F)c1 | 6.51 |
| Cc1nccn1-c1ccc(NS(=O)(=O)c2cnn(C)c2)cn1 | -6.38 |
| CCOCCOc1ccc(S(=O)(=O)N2CCc3c(nc[nH]c3=O)C2)cc1 | -5.85 |
| CN(CCc1cccs1)CCc1nccs1 | -5.81 |

| SMILES | cytotoxicity at 10 µM [%] |
| --- | --- |
| CC1(C)CN(C(=O)Nc2cc(C(F)(F)F)c[nH]c2=O)CCO1 | 5.12 |
| COC(=O)c1cccc(CNC(=O)CCC(F)(F)F)c1 | 11.6 |
| CCn1cnnc1CNC(=O)N(C)Cc1c(F)cccc1Cl | -5.56 |
| COC(=O)NCCC(=O)NC(C)Cc1ccccc1Br (stereo not given) | -5.29 |
| CC(C)NC(=O)CN1CCC2(CC1)OCCO2 | -8.67 |
| CCN1CC(C(=O)NC(C)(C)CC)CC1=O (stereo not given) | 1.82 |
| CC(CNC(=O)N1CCN(Cc2ccon2)CC1)N(C)C1CC1 (stereo not given) | -6.74 |
| CCCc1ccc(S(=O)(=O)NCCNC(=O)c2ccoc2)cc1 | 7.36 |
| CCCNC(=O)CCNC(=O)c1ccccc1N1CCOCC1 | 0.321 |
| Cc1noc(C)c1CNC(=O)N1CCC(OCC2CC2)CC1 | -11 |
| O=S(=O)(c1cccnc1)N1CCCC1COc1ccccc1 (stereo not given) | -9.32 |
| CC(C)C1CN(S(=O)(=O)Cc2cccc(C#N)c2)CCS1 (stereo not given) | 2.66 |
| CC(CC(=O)NS(C)(=O)=O)C1CCCCC1 (stereo not given) | -13.5 |
| N#Cc1ccc(NCCC2CCN(CC(F)(F)F)CC2)nc1 | 5.92 |
| CNC(=O)NC(=O)CNC(CC(F)(F)F)c1ccc(F)cc1 (stereo not given) | 7.69 |
| CC(C)(C(=O)O)S(=O)(=O)c1ccc(Br)cc1 | 4.67 |
| Cc1ccc(N2CCCC(N3CCC(CO)CC3)C2=O)cc1 (stereo not given) | 0.473 |
| CCC(CC)S(=O)(=O)NC(=O)c1ccc2c(c1)ncn2C | -6.58 |
| CCn1cc(CNC2CCN(c3cccc(Cl)c3)C2)cn1 (stereo not given) | -10.1 |
| COCc1nn(Cc2ccc(Br)s2)c(=O)o1 | 1.99 |
| O=C(NCc1ccc(Br)c(F)c1)Nc1cn[nH]c1 | -6.62 |
| CCOCc1ccc(NC(=O)NC2CCCn3nc(CC)nc32)cc1 (stereo not given) | -7.68 |
| Cc1nc(C(C)(C)NC(=O)Nc2ccccc2)no1 | -1.48 |
| Cc1cc(N2CCN(CC(=O)N(C)C)CC2)nc(-c2ccncc2)n1 | -3.96 |
| Fc1cnc(N2CCC3(CCCN(c4nncs4)C3)C2)nc1 (stereo not given) | 2.15 |
| CN(C)C(=O)[C@H]1C[C@@H]2CCN(Cc3ccncc3)C[C@H]2O1 | 0.866 |
| COc1nn(C)c2c1CCCN(C(=O)c1cc[nH]n1)C2 | -5.2 |
